Assay outcomes (PubChem BioAssay)
This is a sample that favours compounds with a hit; in the whole collection about 3.1% have one here.
S100A4 MyoIIA – S100A4-myosin IIA interaction inhibition. hit rate 0.14% among 360,000. S100A4/TAMRA-MyoIIA peptide fluorescence polarization. inhibition, % at 10.7 µM;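 active means mean inhibition of at least 70% across replicates, with every replicate also reaching that level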
Target sequence (P26447 whole entry, looked up): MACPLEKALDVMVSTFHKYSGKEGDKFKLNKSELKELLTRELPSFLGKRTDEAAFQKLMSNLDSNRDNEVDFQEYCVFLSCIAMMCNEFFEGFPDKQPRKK
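assay system = human S100A4 monomer with TAMRA-labelled myosin IIA peptide | also added = labelled myosin peptide probe, 5 nM | incubation = 5 min between mix addition and reading | control set = DMSO and TFP controls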
ERAP1 inh – ERAP1 (human) enzyme inhibition; recombinant ERAP1, Leu-AMC fluorescence, 60 min; hit rate 0.15% among 340,000; inhibition, % at 10.7 µM; Q9NZ08;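 active means mean replicate inhibition of at least 30%, or all replicates individually reaching that 30% level; inactive means mean below 30% and not every replicate reaching it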;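 further: 0% = neutral control wells and 100% = L-leucinethiol positive control wells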
rRNA inh HTS – inhibitors of bacterial rRNA selective over humanized ribosomes; E. coli WT GFP vs humanized-ribosome RFP mutants, fluorescence, 24 h; hits give low values; DMSO median 0, no signal -100; GFP signal change (wild-type ribosome), % (no concentration beside the values); hit rate 1.6% among 350,000; AID 720706;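 active means significant combined selectivity score with lowered wild-type GFP, culture density cut under 30%, mutant RFP and density less affected; inactive means any of these conditions unmet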
F508del corr – correctors of CFTR F508del function in bronchial epithelial cells; CFBE cells, YFP halide quenching; stimulated with forskolin plus potentiator P3; % fluorescence drop versus neutral controls; activity (quench increase), % at 7.58 µM; hit rate 0.36% among 350,000;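 active means mean added fluorescence quench of at least 8% versus neutral control, with both replicates also reaching 8%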;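 further: cells transiently co-express mutant CFTR-F508del with the halide-sensitive YFP; corrector assay measuring rescue of mutant channel to the surface after 24 h compound exposure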
SIRT5 block – sirtuin-5 (human) deacylase inhibition; Q9NXA8; inhibition, % at 15 µM; Purified SirT5, succinyl-peptide AMC, trypsin-coupled fluorescence; AID 652115; hit rate 1.1% among 330,000; in the data active means inhibition above about 15%
Target sequence (Q9NXA8 whole entry, looked up): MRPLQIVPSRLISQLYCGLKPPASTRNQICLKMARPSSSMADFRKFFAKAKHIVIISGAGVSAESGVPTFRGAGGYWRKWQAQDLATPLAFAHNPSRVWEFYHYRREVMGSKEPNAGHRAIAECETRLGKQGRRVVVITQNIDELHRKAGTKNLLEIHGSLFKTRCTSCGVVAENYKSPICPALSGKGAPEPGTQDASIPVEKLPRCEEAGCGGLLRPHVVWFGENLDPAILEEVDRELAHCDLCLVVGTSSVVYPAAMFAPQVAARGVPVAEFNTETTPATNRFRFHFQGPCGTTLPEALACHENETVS
* = called active by the depositor; u = inconclusive; x = no result given.

SMILES	S100A4 MyoIIA	ERAP1 inh	rRNA inh HTS	F508del corr	SIRT5 block
CO[C@@H]1CN(C)C(=O)c2cc(NC(=O)NC(C)C)ccc2OC[C@H](C)N(C(=O)C2CCC2)C[C@@H]1C	-1.3	x	1.6	-3.4	2.5
CO[C@H]1CN(C)C(=O)c2cc(NC(C)=O)ccc2OC[C@H](C)N(S(=O)(=O)c2cn(C)cn2)C[C@H]1C	-2.8	-1.1	-0.5	0.7	23.7*
Cc1scc(C(=O)NNC(=S)NC(C)c2ccccc2)c1C (stereo not given)	-3.0	-0.6	-20.4*	x	3.4
COc1ccc2c3c(n(C)c2c1)[C@@H](CO)N(C(=O)c1ccncc1)CC31CN(CC2CC2)C1	18.5	0.5	2.3	1.6	-4.7
COCC(=O)Nc1ccc2c(c1)OC[C@H](C)N(Cc1ccccc1)C[C@@H](C)[C@@H](OC)CN(C)C2=O	12.8	1.4	-0.3	-1.0	8.0
C[C@H](CO)N1C[C@H](C)[C@@H](CN(C)Cc2ccc(C(F)(F)F)cc2)Oc2c(NC(=O)C3CCCCC3)cccc2C1=O	-0.9	-1.8	2.0	0.4	16.7*
CO[C@@H]1CN(C)C(=O)c2ccc(NC(=O)CC(F)(F)F)cc2OC[C@H](C)N(S(=O)(=O)c2cn(C)cn2)C[C@H]1C	-5.7	1.8	3.1	-2.4	2.6
CCCNC(=O)N1CC(=O)N2[C@H](CO)[C@@H](c3ccc(-c4ccc(F)cc4)cc3)[C@@H]2C1	-3.2	1.4	-0.2	0.4	25.8*
COc1ccc(/C=C2\SC(=S)N(CCCC(=O)Nc3cccc(C(=O)O)c3)C2=O)cc1OC	36.3	-18.0	-0.3	-0.5	8.5
O=C(CN1C(=O)/C(=C\c2cccs2)SC1=S)Nc1cccc(C(=O)O)c1	-3.4	x	-2.1	-0.5	-4.1
Cc1noc(C)c1NC(=O)Nc1ccc2c(c1)C(=O)N([C@@H](C)CO)C[C@H](C)[C@@H](CN(C)C(=O)Nc1cccc3ccccc13)OCCCC[C@H](C)O2	x	x	-2.0	-2.7	x
C[C@@H]1CN([C@H](C)CO)S(=O)(=O)c2ccc(C3=CCCC3)cc2O[C@H]1CN(C)C(=O)c1ccncc1	2.7	2.9	5.5	-1.3	-11.2
C[C@H]1CN([C@@H](C)CO)C(=O)c2cc(NC(=O)NC3CCCCC3)ccc2O[C@@H]1CN(C)S(=O)(=O)c1ccccc1	-5.2	0.9	-0.7	-3.0	-1.5
CO[C@H]1CN(C)C(=O)c2cc(NC(=O)c3ccccc3)ccc2OC[C@H](C)N(CC2CC2)C[C@H]1C	x	x	2.0	1.5	x
O=C(O)C[C@@H]1C[C@H]2c3cc(NC(=O)CC4CC4)ccc3O[C@H]2[C@@H](CO)O1	-8.6	-0.2	2.3	-5.6	-5.8
C[C@@H]1CCCCO[C@H](CN(C)Cc2ccc(C(F)(F)F)cc2)[C@H](C)CN([C@H](C)CO)C(=O)c2cc(NS(=O)(=O)c3ccc(F)cc3)ccc2O1	-7.6	-3.4	-1.3	5.5	16.7*
O=C(C[C@@H]1C=C[C@H](NC(=O)CC2CC2)[C@H](CO)O1)NCc1ccc(-c2ccccc2)cc1	3.2	-0.6	-3.9	-1.0	-0.1
CC(C)CC1C(=O)N(Cc2cn(Cc3ccco3)nn2)CCS(=O)(=O)N1Cc1ccc(-c2ccc(F)cc2)cc1 (stereo not given)	-5.4	-4.5	-1.3	-5.2	17.8*
COc1ccc(C(=O)NCCc2ccccn2)cc1S(=O)(=O)Nc1ccc(Br)cc1	-29.2	-4.0	-19.9*	0.4	-0.8
CCC(=O)Nc1ccc2c(c1)C(=O)N(C)C[C@H](OC)[C@@H](C)CN(CC1CCCCC1)[C@H](C)CO2	-3.1	-4.1	-3.6	3.3	18.1*
CCc1ccccc1Nc1nc(N)nc(CSCC(=O)Nc2ccc(C)c(C)c2)n1	-1.8	6.7	-28.1	0.0	15.7*
Cn1cc(/C=C2/SC(=O)N(c3ccccc3)C2=O)c2ccccc21	x	x	x	0.3	x
COCCNc1nc(NC(C)C)nc2ccsc12	-7.8	-3.2	13.8	2.9	x
COC(=O)CCC(=O)Nc1sc(Cc2ccccc2)c(C)c1C(N)=O	3.3	-3.3	-0.6	-4.5	-5.4
CC(=O)N1c2ccc(S(=O)(=O)N3CCC(C(=O)Nc4ncccc4C)CC3)cc2CC1C (stereo not given)	86.0*	-0.4	-2.2	0.2	-0.7
SMILES	S100A4 MyoIIA	ERAP1 inh	rRNA inh HTS	F508del corr	SIRT5 block
C[C@@H]1CN([C@H](C)CO)S(=O)(=O)c2ccc(/C=C/c3ccccc3)cc2O[C@@H]1CN(C)C(=O)Nc1cc(F)ccc1F	-9.5	0.0	-3.8	2.4	25.1*
COc1ccc(-c2cn3c(C)c(C(=O)NC(C)(C)C)sc3n2)cc1	1.4	2.7	-6.9	-0.1	0.5
Cc1ccc(-c2cc(C(=O)Nc3c(C)n(C)n(-c4ccccc4)c3=O)[nH]n2)c(O)c1C	0.0	0.5	-19.5*	-0.9	-2.7
O=C(N/N=C/c1c(O)ccc2ccccc12)c1cccnc1	-0.9	2.0	-24.8	x	0.4
Cc1cc(C(=O)NCCC2=CCCCC2)ccc1[N+](=O)[O-]	-13.7	6.2	-34.8*	x	-5.0
O=C(CCCN1C(=O)/C(=C/c2ccccc2)SC1=S)Nc1ccc(C(=O)O)c(O)c1	-0.3	15.5	-14.7	-0.6	46.4*
O=C(C[C@H]1CC[C@@H]2[C@H](COC[C@@H](O)CN2S(=O)(=O)c2ccc(Cl)cc2)O1)NCc1ccncn1	-29.9	-0.3	1.9	2.3	1.1
COc1ccc(S(=O)(=O)Nc2cccc3c2O[C@H](CN(C)Cc2ccc(Cl)c(Cl)c2)[C@H](C)CN([C@@H](C)CO)C3=O)cc1	x	x	-4.7	-4.2	x
C[C@@H]1CN([C@@H](C)CO)S(=O)(=O)c2ccc(C3=CCCCC3)cc2O[C@@H]1CN(C)C(=O)Nc1ccc2c(c1)OCO2	-7.2	0.9	0.7	-2.6	11.7
Cc1ccc(CNC(=O)CNC(=S)N(Cc2ccccc2)Cc2ccccc2F)cc1	-5.3	5.3	-29.5*	-3.0	-0.1
CN[C@H]1CCc2cc(OC)c(OC)c(OC)c2-c2ccc(N(C)CC(OC)OC)c(=O)cc21	1.2	5.1	12.7	10.8*	0.9
O=C(O)[C@H](Cc1ccccc1)N1C(=O)c2c(Cl)c(Cl)c(Cl)c(Cl)c2C1=O	3.1	1.0	-39.2*	0.2	-0.5
C[C@H](CO)N1C[C@H](C)[C@H](CN(C)C(=O)NC2CCCCC2)Oc2ccc(NC(=O)Nc3ccc4c(c3)OCO4)cc2C1=O	3.3	0.9	-3.4	-1.6	7.4
COc1ccccc1CC(=O)NNS(=O)(=O)c1ccc([N+](=O)[O-])cc1	0.6	x	6.8	-0.6	24.7*
O=C(CCN1C(=O)S/C(=C/c2ccccc2)C1=O)Nc1ccc(C(=O)O)c(O)c1	-2.3	-0.6	-15.1	2.1	3.8
COc1ccccc1C#Cc1cnc2c(c1)C(=O)N([C@H](C)CO)C[C@H](C)[C@@H](CN(C)C(=O)CC1CC1)O2	-2.3	2.2	-8.3	-2.9	-0.2
C[C@H]1CCCCO[C@@H](CN(C)Cc2ccc(C(F)(F)F)cc2)[C@@H](C)CN([C@@H](C)CO)C(=O)c2cc(NS(=O)(=O)c3ccc(F)cc3)ccc2O1	-19.3	1.2	5.9	-0.5	20.4*
C[C@@H]1CN([C@H](C)CO)C(=O)c2cc(C3=CCCCC3)cnc2O[C@H]1CN(C)C(=O)NC1CCCC1	u	-0.5	-1.5	-4.3	0.6
CCCC(=O)Nc1ccc2c(c1)OC[C@@H](C)N(C(=O)c1cnccn1)C[C@@H](C)[C@H](OC)CN(C)C2=O	141.5*	-3.6	1.5	-1.2	-3.5
